High-throughput results deposited in PubChem by several laboratories.
HUVEC prolif 384: inhibitors of human endothelial cell proliferation; viability, % at 10 µM (by protocol); AID 648; actives 1.1% (n = 86,000); HUVEC proliferation, CellTiter-Glo luminescence, 72 h; active compounds read low;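 active means viability at or below 30%; inactive means viability above 30%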;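 further: 100% = median luminescence of DMSO-only cell control wells on each plate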
H69AR inhibit: blocks growth of human H69AR lung tumor cells. H69AR lung tumor viability, ATP luminescence, 72 h; active compounds read low. viability, % at 10 µM. actives 6% (n = 85,000). AID 598;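 active means viability at or below 40%; inactive means viability above 40%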;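 further: multidrug resistant small cell line overexpressing MRP-1 efflux transporter; 100% = mean luminescence of untreated control wells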
PTK2B oligo ant: Pyk2 (human) oligomerization antagonism; Q293 cells, Pyk2 FERM NanoBiT luminescence; active compounds read low; z-score (the deposit names both 25 µM and 10 µM); actives 0.83% (n = 99,000); AID 1347419;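 active means Z-score of -3 or lower, scaled per plate to the spread of control and sample wells; inactive means z-score above -3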;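 further: negative z-score means lost luminescence so less FERM oligomerization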
MT1-MMP txn act: MT1-MMP promoter transcription activation; activation factor at 10 µM; actives 0.16% (n = 86,000); AID 750; HT1080 MT1-MMP promoter luciferase reporter, luminescence, overnight; active compounds read high;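 active means activation factor of at least 2 for MT1-MMP transcription at 10 µM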
Jurkat tox 60K: cytotoxic compounds reducing Jurkat cell viability. inhibition, % at 4 µM. Jurkat E6.1 viability, ATP luminescence, 48 h. actives 1.2% (n = 56,000). AID 463;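 active means inhibition above the mean inhibition of all tested compounds plus 3 SD, cut at about 28% in these data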
Fibroblast inh: blocks proliferation of human lung fibroblasts. LL 47 human lung fibroblast viability, ATP luminescence; active compounds read low. viability, % at 10 µM. actives 1.1% (n = 85,000). AID 719;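 active means viability at or below 50% in the single dose screen; inactive means viability above 50%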;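 further: compound exposure lasted 72 h before the ATP readout; 100% = median luminescence of untreated cell-only wells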
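test system = LL 47 human lung fibroblasts | amount = 1,150 fibroblasts seeded per well | medium = 15% FBS in IMEM | times = overnight cell rest, 72 h compound treatment at 37 °C | measured by = CellTiter-Glo luminescence measuring cellular ATP | read-out = viability percentage against median untreated-cell control | benchmarks = cell-only wells, no compound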
Starred values were filed as active, the others as inactive; nt = no result given. Compounds with a hit are over-represented: about 5.9% of the library has one in this group of screens.

SMILES	HUVEC prolif 384	H69AR inhibit	PTK2B oligo ant	MT1-MMP txn act	Jurkat tox 60K	Fibroblast inh
Cc1cc(C)cc(N(C(C)C(=O)NCCC2=CCCCC2)S(C)(=O)=O)c1 (centres undefined)	104.9	46.2	-1.35	1.1	nt	90.9
COc1ccc(N2C(=O)NC(NC(=O)c3ccncc3)(C(F)(F)F)C2=O)cc1 (centres undefined)	nt	nt	-0.66	nt	nt	nt
CC(=O)OCCCN1c2ccccc2Nc2nnc(-c3ccccc3)cc21	66.7	39.4*	-2.82	1.2	nt	88.4
COc1cccc(Nc2nnc(SCc3cc([N+](=O)[O-])cc4c3OCOC4)s2)c1	nt	nt	-3.26*	nt	nt	nt
CC(=O)Nc1nc2nc(-c3ccccc3)cc(-c3ccccc3)n2n1	nt	nt	-1.4	nt	nt	nt
C#CCN(C#N)c1nc(NCC)nc(NC(C)C)n1	94.9	75.8	-0.16	1.2	3.1	84.3
O=C(C(Cc1ccccc1)NS(=O)(=O)c1cccc2cccnc12)N1CCc2ccccc21 (centres undefined)	98.8	59.4	nt	nt	nt	84.9
Cc1nn(-c2cc(N3CCNCC3)ccc2[N+](=O)[O-])c(=O)c2ccccc12	85.5	97.4	-0.28	1.1	nt	102.0
O=C(CN1/C(=C(/O)c2ccccc2)C(=O)c2ccccc2S1(=O)=O)c1ccccc1	87.4	28.4*	-1.38	1.3	nt	94.4
C=CCSC1=N/C(=C\c2ccc(C)o2)C(=O)S1	98.7	83.2	0.85	nt	nt	98.2
O=C(CN1CCN(S(=O)(=O)c2cc(Cl)ccc2Cl)CC1)Nc1ccc2c(c1)OCCO2	91.8	35.1*	-1.2	1.3	-4.7	99.5
Cc1ccc(-n2c(-c3ccccc3)nnc2-c2cccs2)cc1	79.6	96.1	-0.3	1.1	nt	99.3
CC(C)CCNC(=O)C1CCN(c2nc3ccccc3o2)CC1	nt	nt	0.84	1.1	15.0	nt
Nc1cc2c(cc1C(=O)c1ccccc1)OCCO2	88.3	71.9	-0.43	1.1	nt	94.5
CC(C)(C)c1csc(NC(=O)Cn2c(=O)oc3ccccc32)n1	109.5	84.8	-3.37*	1.1	1.6	98.8
O=C(c1ccc(Cl)c(S(=O)(=O)Nc2ccc(F)cc2)c1)N1CCN(c2ccccn2)CC1	74.3	35.9*	-2.22	1	nt	99.0
CCN(CC)c1ccc2cc(-c3nc4ccccc4[nH]3)c(=O)oc2c1	37.5	1.4*	-2.28	nt	4.0	26.2*
Cc1ccc(/C(=N\O)c2oc3c(C)c4oc(=O)cc(C)c4cc3c2C)cc1	51.4	89.3	-2.57	1.2	nt	92.5
CC(C)c1nnc(NC(=O)CCS(=O)(=O)c2nc(-c3cccs3)cc(C(F)(F)F)n2)s1	16.2*	1.1*	-2.19	1	23.4	84.8
Cc1ccc(C(=O)c2coc3c2C(=O)C(=O)c2ccccc2-3)cc1	3.5*	1.8*	-2.43	nt	nt	47.0*
N#CC1=C(c2ccccc2)/C(=C/c2ccccc2)OC1=O	27.6*	4.0*	-1.62	nt	nt	5.4*
CC(=O)N1[C@H](Cc2ccccc2)C=C[C@]1(C)C(=O)NCc1ccccn1	nt	nt	nt	1.1	nt	nt
Cc1ccc2nc(N3CCN(S(=O)(=O)c4ccc(C)c(Cl)c4)CC3)c(C#N)cc2c1	111.1	98.6	-0.63	1.2	nt	101.1
COc1cc2nc(SCc3c(C)noc3C)n(CCC3=CCCCC3)c(=O)c2cc1OC	71.5	26.7*	-1.61	1.2	-0.2	86.1
CCOC(=O)c1[nH]c(C)c(C(=O)Nc2ccc(C)c(F)c2)c1C	73.0	20.3*	-0.77	1.1	49.3*	92.3
SMILES	HUVEC prolif 384	H69AR inhibit	PTK2B oligo ant	MT1-MMP txn act	Jurkat tox 60K	Fibroblast inh
O=C(C(Cc1ccccc1)N1C(=O)c2ccccc2C1=O)N1CCc2ccccc21 (centres undefined)	95.0	91.5	0.31	1.2	nt	99.0
COc1ccc2c(c1)C1(Nc3ccccc3-c3nc4ccccc4n31)C(=O)N2C (centres undefined)	88.2	36.8*	-3.14*	0.9	-0.8	nt
COC(=O)c1scc(C)c1N/N=C(\C)c1cc(F)c(Cl)cc1F	95.7	83.9	1.2	1	nt	98.3
COc1cccc(-c2nn(C)c3sc(C(=O)N4CCN(c5ccccn5)CC4)cc23)c1	nt	nt	-3.91*	1.1	30.6	nt
Nc1c(C(=O)NCc2ccc3c(c2)OCO3)c2nc3ccccc3nc2n1CCCN1CCOCC1	20.4*	1.1*	-0.01	0.6	4.9	61.6
COc1cc(NC(=O)Nc2ccccc2OC)c(OC)cc1NC(=O)CN1CCCCC1	80.8	44.3	0.78	1.2	2.9	99.6
COc1cccc(C(=O)Nc2nnc(-c3ccc(Cl)cc3)o2)c1	nt	nt	nt	1.1	-2.9	nt
C[C@@H](C(=O)Nc1ccc2ccccc2c1)[C@@H]1C[C@@]1(C)[C@@H](NC(=O)c1ccncc1Cl)c1ccccc1	nt	nt	nt	1.2	nt	nt
O=C(O)C1CCN(c2nc(-c3ccccc3)nc3c2oc2ccccc23)CC1	79.0	19.3*	-0.36	1.1	-2.8	92.9
